Data set [1] deals with Rattus norvegicus. The data set can be described thus: Antiinflammatory activity against carrageenan-induced ip dosed Wistar rat paw edema model assessed as inhibition of edema administered 30 mins prior to carrageenan challenge measured after 60 mins. The class given is functional. The method, boiled down:
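Wistar rats (150-200 g, either sex), 150 µmol/kg i.p. 30 min before subplantar carrageenan; vehicle control 0.5% SCMC. Paw volume read at 0, 30, 60, 120, 180 min. % oedema inhibition = 100 − [(treated paw volume/control paw volume) × 100].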
(The carrageenan paw model is a standard test of acute inflammation.)

Data set [2] concerns Mus musculus. The data set can be described thus: Immunomodulatory activity in albino mouse assessed as change in humoral antibody titre at 150 umol/kg, po for 7 days followed by sheep RBC challenge measured on day 14. The class given is functional. The method in brief:
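Albino mice, 6 per group, 150 µmol/kg p.o. for 7 days. On day 7, challenged i.p. with 0.1 mL sheep RBC suspension (about 1×10^8 cells per 0.1 mL, saline-washed). Retro-orbital blood taken on day 14, serum separated at 2500 rpm for 10 min, and antibody titre determined by microtitre haemagglutination. Mean ± SD.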

The subject of data set [3] is Mus musculus. Kind of data set: Immunomodulatory activity in albino mouse assessed as change in carbon clearance index at 150 umol/kg, po for 5 days followed by carbon ink challenge. It is filed as functional. The method in brief: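 Albino mice (18-22 g), 6 per group, 150 µmol/kg p.o. daily for 5 days (control 0.5% SCMC, 0.3 mL). Carbon ink suspension (10 µL/g) given via tail vein 48 h later. Retro-orbital blood at 3 and 15 min, 25 µL into 2 mL 0.1% Na2CO3, OD read. K = (ln OD1 − ln OD2)/12. Mean ± SD.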

Data set [4] concerns Rattus norvegicus. Kind of data set: Gastrointestinal toxicity in Wistar rat assessed as ulcer index at 150 umol/kg, po administered for 3 days measured on day 4 (reference value: 0.33 +/-0.20). Conditions: in vivo, 72 h. It is filed as organism-based.
Data set [5] deals with Rattus norvegicus. The data set can be described thus: Antioxidant activity in Wistar rat assessed as catalase level measured per mg of protein at 150 umol/kg, po administered for 3 days measured on day 4 (reference value: 22.14 +/- 1.19 umol). The class given is functional.
Data set [6] relates to Rattus norvegicus. The data set can be described thus: Antioxidant activity in Wistar rat assessed as thiobarbituric acid reactive substance level measured per mg of protein at 150 umol/kg, po administered for 3 days measured on day 4 (reference value: 3.72 +/- 00.23 nmol). The class given is functional.
In data set [7] the test system is Rattus norvegicus. The data set can be described thus: Antioxidant activity in Wistar rat assessed as GSH level measured per 100 mg of protein at 150 umol/kg, po administered for 3 days measured on day 4 (reference value: 184.10 +/- 4.19 umol). It is filed as functional.

Each structure is given as a SMILES string. Where only a bound is given, the exact number is not on record here.

Turning to `Nc1ccc(O)c(-c2nc3ccc([N+](=O)[O-])cc3[nH]2)c1`, the “inhibition (INH)” value in the data set on Rattus norvegicus [1] is given as 42.9%. The Activity in the data set on Mus musculus [2] was 23%; with Mus musculus [3], 41.2%.

Regarding `COc1ccc2nc(-c3cc(N)ccc3O)[nH]c2c1`, the “inhibition (INH)” value in the data set on Rattus norvegicus [1] stood at 55.7%. The Activity is listed as 46.2% in the data set on Mus musculus [2] and 70.5% in the data set on Mus musculus [3].

In the case of `CC(C)Cc1ccc(C(C)c2nc3ccc(C(=O)c4ccccc4)cc3[nH]2)cc1` (stereo not drawn), the “inhibition (INH)” value in the data set on Rattus norvegicus [1] came out at 68.1%. Further, the Activity was 61.5% in the data set with Mus musculus [2]; >100% in the data set with Mus musculus [3]; 14.12 µmol with Rattus norvegicus [5]; 11.28 nmol in the data set with Rattus norvegicus [6]; 131.5 µmol with Rattus norvegicus [7]. Moreover, the UI in the data set with Rattus norvegicus [4] amounted to 0.7.

In the case of `CC(C)Cc1ccc(C(C)C(=O)Nc2nc3ccccc3[nH]2)cc1` (stereo not drawn), the “inhibition (INH)” value in the data set on Rattus norvegicus [1] amounted to 53.8%. The Activity came to 38.4% in the data set on Mus musculus [2] and 76.4% in the data set on Mus musculus [3].

In the case of `Nc1ccc(O)c(C(=O)Nc2nc3ccc(C(=O)c4ccccc4)cc3[nH]2)c1`, the “inhibition (INH)” value with Rattus norvegicus [1] was 52.1%. The Activity in the data set with Mus musculus [2] is listed as -26.9%; in the data set on Mus musculus [3], -17.6%.

`Nc1ccc(O)c(-c2nc3ccccc3[nH]2)c1`: the “inhibition (INH)” value in the data set with Rattus norvegicus [1] is 54.6%. The Activity is 61.5% in the data set on Mus musculus [2]; >100% in the data set on Mus musculus [3]; 18.78 µmol in the data set with Rattus norvegicus [5]; 5.47 nmol in the data set on Rattus norvegicus [6]; 178.18 µmol with Rattus norvegicus [7]. The UI in the data set on Rattus norvegicus [4] is listed as 0.58.

In the case of `CC(C)Cc1ccc(C(C)C(=O)Nc2nc3ccc(C(=O)c4ccccc4)cc3[nH]2)cc1` (stereo not drawn), the “inhibition (INH)” value with Rattus norvegicus [1] turned out to be 60.1%. Also, the Activity came to 42.3% with Mus musculus [2] and 64.7% in the data set on Mus musculus [3].

Consider `COc1ccc2nc(NC(=O)c3cc(N)ccc3O)[nH]c2c1`, for which the “inhibition (INH)” value with Rattus norvegicus [1] is recorded as 50%. Moreover, the Activity in the data set on Mus musculus [2] was -34.6%; in the data set with Mus musculus [3], -29.4%.

On to `COc1ccc2c(c1)c(CC(=O)O)c(C)n2C(=O)c1ccc(Cl)cc1` [INDOMETHACIN], for which, in the data set on Rattus norvegicus [4], the UI came to 3.17. The values for the Activity with Rattus norvegicus [5], in the data set with Rattus norvegicus [6] and with Rattus norvegicus [7] were 7.79 µmol, 30.41 nmol and 85.2 µmol, respectively.

On to `Cc1ccc2nc(NC(=O)c3cc(N)ccc3O)[nH]c2c1`, for which the “inhibition (INH)” value in the data set with Rattus norvegicus [1] stood at 48.8%. Moreover, the Activity with Mus musculus [2] is on record as -38.4%; in the data set on Mus musculus [3], -35.2%.

Consider `COc1ccc2nc(C(C)c3ccc(CC(C)C)cc3)[nH]c2c1` (stereo not drawn), for which the “inhibition (INH)” value in the data set on Rattus norvegicus [1] was found to be 64.7%. The figures for the Activity in the data set on Mus musculus [2] and in the data set with Mus musculus [3] were 42.3% and 52.9%, respectively.

With `Nc1ccc(O)c(C(=O)Nc2nc3ccc([N+](=O)[O-])cc3[nH]2)c1`, in the data set with Rattus norvegicus [1], the “inhibition (INH)” value is 36.9%. The Activity with Mus musculus [2] was -50%; in the data set with Mus musculus [3], -41.1%; in the data set with Rattus norvegicus [5] it was 11.87 µmol; with Rattus norvegicus [6] it was 11.98 nmol; with Rattus norvegicus [7], 127.32 µmol. Moreover, the UI in the data set on Rattus norvegicus [4] is 0.4.

As for `c1ccc([C@H]2CN3CCSC3=N2)cc1` [LEVAMISOLE], the Activity with Mus musculus [2] is listed as 65.3%; in the data set with Mus musculus [3], 88.2%.

As to `CC(C)Cc1ccc(C(C)c2nc3ccc([N+](=O)[O-])cc3[nH]2)cc1` (stereo not drawn), the “inhibition (INH)” value with Rattus norvegicus [1] stood at 38%. In addition, the Activity in the data set with Mus musculus [2] is listed as 19.2%; in the data set with Mus musculus [3], 29.4%.

As for `Nc1ccc(O)c(C(=O)O)c1` [MESALAMINE], in the data set with Rattus norvegicus [1], the “inhibition (INH)” value was 50%.

For the compound `Cc1ccc2nc(NC(=O)C(C)c3ccc(CC(C)C)cc3)[nH]c2c1` (stereo not drawn), the “inhibition (INH)” value in the data set on Rattus norvegicus [1] came to 54.1%. Besides, the Activity in the data set with Mus musculus [2] worked out at 23.1%; in the data set on Mus musculus [3], 47.1%.

With `CC(C)Cc1ccc(C(C)C(=O)Nc2nc3ccc([N+](=O)[O-])cc3[nH]2)cc1` (stereo not drawn), the “inhibition (INH)” value in the data set with Rattus norvegicus [1] is 34.3%. For the same compound, the Activity came to 15.3% with Mus musculus [2] and 23.5% in the data set with Mus musculus [3].

For `CC(C)Cc1ccc(C(C)c2nc3ccccc3[nH]2)cc1` (stereo not drawn), the “inhibition (INH)” value with Rattus norvegicus [1] is reported as 57.1%. In addition, the Activity in the data set on Mus musculus [2] is 57.6%; with Mus musculus [3], >100%; in the data set with Rattus norvegicus [5] it was 18.26 µmol; in the data set with Rattus norvegicus [6], 5.9 nmol; with Rattus norvegicus [7] it was 158.6 µmol. Moreover, the UI in the data set on Rattus norvegicus [4] turned out to be 0.92.

Regarding `Cc1ccc2nc(C(C)c3ccc(CC(C)C)cc3)[nH]c2c1` (stereo not drawn), in the data set on Rattus norvegicus [1], the “inhibition (INH)” value was determined as 58%. In addition, the Activity with Mus musculus [2] came to 38.4%; with Mus musculus [3] it was 70.5%.

As for `COc1ccc2nc(NC(=O)C(C)c3ccc(CC(C)C)cc3)[nH]c2c1` (stereo not drawn), in the data set with Rattus norvegicus [1], the “inhibition (INH)” value came to 55.3%. The Activity with Mus musculus [2] was found to be 26.9%; in the data set on Mus musculus [3] it was 52.9%.

On to `CC(C)Cc1ccc(C(C)C(=O)O)cc1` (stereo not drawn) [IBUPROFEN], for which the “inhibition (INH)” value in the data set with Rattus norvegicus [1] is given as 53.8%.

Consider `Cc1ccc2nc(-c3cc(N)ccc3O)[nH]c2c1`, for which the “inhibition (INH)” value in the data set on Rattus norvegicus [1] was 52.4%. The Activity in the data set on Mus musculus [2] was found to be 42.3%; with Mus musculus [3], 58.8%.

With `Nc1ccc(O)c(-c2nc3ccc(C(=O)c4ccccc4)cc3[nH]2)c1`, the “inhibition (INH)” value in the data set on Rattus norvegicus [1] came out at 62.6%. The Activity in the data set on Mus musculus [2] is 69.2%; in the data set on Mus musculus [3], >100%; with Rattus norvegicus [5] it was 16.94 µmol; with Rattus norvegicus [6], 8.95 nmol; in the data set on Rattus norvegicus [7], 153.38 µmol. The UI in the data set with Rattus norvegicus [4] turned out to be 1.1.

Regarding `Nc1ccc(O)c(C(=O)Nc2nc3ccccc3[nH]2)c1`, the “inhibition (INH)” value in the data set with Rattus norvegicus [1] is recorded as 50%. Further, the Activity was -34.6% in the data set on Mus musculus [2] and -29.4% in the data set on Mus musculus [3].

The record behind these values is ChEMBL document CHEMBL3352259, “Benzimidazole--ibuprofen/mesalamine conjugates: potential candidates for multifactorial diseases” (Eur J Med Chem, 2015).
